The source made the active and inactive calls. No cut-off for these calls is given here. Residues, ends and D or L forms follow the SMILES beside them.

In assay [1] the target is D(2) dopamine receptor (Homo sapiens) (UniProt P14416). Kind of assay: Positive allosteric modulation of human dopamine D2S receptor expressed in CHO cell membranes assessed as stimulation of [3H]-NPA binding at 1 to 10 uM after 60 mins by beta scintillation counting analysis. In short, it runs like this:
(§1)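 Membranes from confluent CHO cells stably expressing human D2S, homogenized and spun at 48,400 g. Membranes were incubated with 0.25 nM [3H]NPA plus compound (eight concentrations) for 60 min at 25 °C in 50 mM Tris-HCl pH 7.4, 120 mM NaCl, 5 mM KCl, 4 mM MgCl2, 1 mM EDTA. Nonspecific binding was defined with (+)-butaclamol. Samples were filtered through PEI-treated filters. Result is % increase of specific binding over compound-free control; duplicates, three experiments, ANOVA.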

The target is the same in assay [2]. Nature of the assay: Positive allosteric modulation of human dopamine D2S receptor expressed in CHO cell membranes assessed as stimulation of [3H]-NPA binding at 10^-12 to 10^-9 M after 60 mins by beta scintillation counting analysis. An outline of the steps: as §1
For assay [3] the target is unchanged. Kind of assay: Positive allosteric modulation of human dopamine D2S receptor expressed in CHO cell membranes assessed as stimulation of [3H]-NPA binding at 10^-8 to 10^-4 M after 60 mins by beta scintillation counting analysis. An outline of the steps: as §1

Sequence of D(2) dopamine receptor (Homo sapiens) (P14416 whole entry): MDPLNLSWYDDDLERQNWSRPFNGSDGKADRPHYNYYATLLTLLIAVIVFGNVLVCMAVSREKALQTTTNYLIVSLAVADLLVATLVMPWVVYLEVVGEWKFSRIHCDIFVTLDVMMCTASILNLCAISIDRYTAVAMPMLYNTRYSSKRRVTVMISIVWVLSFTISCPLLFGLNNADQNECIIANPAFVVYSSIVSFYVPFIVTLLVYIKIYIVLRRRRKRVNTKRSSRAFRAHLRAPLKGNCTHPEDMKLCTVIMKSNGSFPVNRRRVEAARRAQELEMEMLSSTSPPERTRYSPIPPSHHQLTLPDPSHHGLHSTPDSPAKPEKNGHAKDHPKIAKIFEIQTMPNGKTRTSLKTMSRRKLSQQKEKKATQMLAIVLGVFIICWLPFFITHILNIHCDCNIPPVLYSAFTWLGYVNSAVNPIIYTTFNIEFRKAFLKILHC

As to `COC(=O)CNC(=O)[C@@H](NC(=O)[C@@H]1N[C@@H](CN=[N+]=[N-])C[C@H]1CN=[N+]=[N-])C(C)C`, the outcome in assay [1] was Active.
Consider `CC(C)[C@H](NC(=O)[C@H]1N[C@H](CN=[N+]=[N-])C[C@@H]1CN=[N+]=[N-])C(=O)NCC(N)=O`, for which, in assay [2], the result was Active. The outcome in assay [3] was inactive.
Take `CC(C)C[C@H](NC(=O)[C@H]1N[C@H](CN=[N+]=[N-])C[C@@H]1CN=[N+]=[N-])C(=O)NCC(N)=O`: the outcome in assay [1] was Active.
On the same count and under the same terms, in the case of `COC(=O)CNC(=O)[C@H](CC(C)C)NC(=O)[C@H]1N[C@H](CN=[N+]=[N-])C[C@@H]1CN=[N+]=[N-]` it was “Active”.
On to `CC(C)[C@H](NC(=O)[C@H]1N[C@H](CN=[N+]=[N-])C[C@@H]1CN=[N+]=[N-])C(=O)NCC(=O)O`, for which the result in assay [2] was Active. The outcome in assay [3] was inactive.
In the case of `CC(C)[C@H](NC(=O)[C@@H]1N[C@@H](CN=[N+]=[N-])C[C@H]1CN=[N+]=[N-])C(=O)NCC(=O)O`, the result in assay [1] was Active.
Still for that read-out and setting: in the case of `COC(=O)CNC(=O)[C@@H](NC(=O)[C@H]1N[C@H](CN=[N+]=[N-])C[C@@H]1CN=[N+]=[N-])C(C)C` it was “Active”; in that of `CC(C)C[C@H](NC(=O)[C@@H]1N[C@@H](CN=[N+]=[N-])C[C@H]1CN=[N+]=[N-])C(=O)NCC(=O)O`, “Active”; in that of `COC(=O)CNC(=O)[C@H](CC(C)C)NC(=O)[C@@H]1N[C@@H](CN=[N+]=[N-])C[C@H]1CN=[N+]=[N-]`, “Active”.
Same read-out and setting: in the case of `CC(C)C[C@H](NC(=O)[C@@H]1N[C@@H](CN=[N+]=[N-])C[C@H]1CN=[N+]=[N-])C(=O)NCC(N)=O` it was “Active”; in that of `CC(C)[C@H](NC(=O)[C@@H]1N[C@@H](CN=[N+]=[N-])C[C@H]1CN=[N+]=[N-])C(=O)NCC(N)=O`, “Active”.
With `CC(C)C[C@H](NC(=O)[C@@H]1CCCN1)C(=O)NCC(N)=O` (H-Pro-Leu-Gly-NH2), in assay [2], the outcome was Active. Also, the outcome in assay [3] was inactive.

For the origin of these results see ChEMBL document CHEMBL2434858, “Synthesis and allosteric modulation of the dopamine receptor by peptide analogs of L-prolyl-L-leucyl-glycinamide (PLG) modified in the L-proline or L-proline and L-leucine scaffolds” (Eur J Med Chem, 2013).
